Reference: ChEMBL document CHEMBL2169883, “Design, synthesis, and structure-activity relationship of N-arylnaphthylamine derivatives as amyloid aggregation inhibitors” (J Med Chem, 2012)

Tested on: Mus musculus
Test: Toxicity in mouse assessed as incidence of side effect at 25 mg/kg, sc
Assay type: organism-based
Set-up: dose 25 mg/kg, route subcutaneous
Settings: in vivo

SMILES | Activity
COc1ccc(Nc2ccc(OC)c3ccccc23)cc1 | Non-toxic

Tested on: Mus musculus
Test: Toxicity in mouse assessed as incidence of discomfort at 25 mg/kg, sc
Assay type: organism-based
Set-up: dose 25 mg/kg, route subcutaneous
Settings: in vivo

SMILES | Activity
COc1ccc(Nc2ccc(OC)c3ccccc23)cc1 | Non-toxic

Tested on: not listed separately
Test: Tmax in mouse brain at 25 mg/kg, sc
Assay type: ADME, organism-based
Set-up: dose 25 mg/kg, route subcutaneous
Settings: not given
Outline: (§1)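 Mice received 25 mg/kg sc in ethanol/PEG-400/saline (10:40:50). Trunk blood and brain were collected at 0–240 min. Plasma and brain homogenate were solid-phase extracted and quantified by RP-HPLC (UV 224 nm, internal standard), n = 3. Cmax and tmax were read directly from the data; brain and plasma AUCt were calculated by the linear trapezoidal rule to give the brain/plasma ratio.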

SMILES | Tmax [h]
COc1ccc(Nc2ccc(OC)c3ccccc23)cc1 | 1

Tested on: not listed separately
Test: Ratio of drug level from brain to plasma in mouse at 25 mg/kg, sc
Assay type: ADME, organism-based
Set-up: dose 25 mg/kg, route subcutaneous
Settings: read-out: BPR
Outline: as §1

SMILES | Kp
COc1ccc(Nc2ccc(OC)c3ccccc23)cc1 | 2

Tested on: not listed separately
Test: Ratio of drug level from brain to plasma in rat administered via intranasal route
Assay type: ADME
Settings: inhaled or intranasal, read-out: BPR

SMILES | Kp
CCN(C)C(=O)Oc1cccc([C@H](C)N(C)C)c1 [RIVASTIGMINE] | 3

Tested on: not listed separately
Test: Cmax in mouse brain at 25 mg/kg, sc
Assay type: ADME, organism-based
Set-up: dose 25 mg/kg, route subcutaneous
Settings: not given
Outline: as §1

SMILES | Cmax [ng/mL]
COc1ccc(Nc2ccc(OC)c3ccccc23)cc1 | 410

Tested on: not listed separately
Test: Inhibition of amyloid beta (1 to 42) aggregation after 24 hrs by Thioflavin-T fluorescence assay
Settings: not given
Outline: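 Nonaggregate Aβ1-42 (44 μM working solution) was then added, and plates were agitated at 37 °C for 24 h. Read-out used 10 μM ThT in Na2HPO4 pH 6.5 (ex 450/em 486 nm), in triplicate; IC50 came from % residual aggregate dose-response.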

SMILES | IC50
COC(=O)c1ccc(Nc2ccc(OC)c3ccccc23)cc1 | ND(Insoluble)
COC(=O)c1ccc(Nc2ccc3ccccc3c2O)cc1 | ND(Insoluble)
Oc1ccc2ccccc2c1Nc1c(O)ccc2ccccc12 | ND(Unstable)
COc1ccc(Sc2ccc(OC)c3ccccc23)cc1 | ND(Insoluble)
COc1ccc(S(=O)(=O)c2ccc(OC)c3ccccc23)cc1 | ND(Insoluble)
OCc1ccc(Nc2ccc(O)c3ccccc23)cc1 | ND(Unstable)
COc1ccc(Nc2ccccc2)c2ccccc12 | ND(Insoluble)

Same assay, conditions: read-out: IC50

SMILES | IC50 [µM]
COc1ccccc1Nc1ccc(OC)c2ccccc12 | > 5
COc1ccc(Nc2ccc(OC)c3ccccc23)cc1 | 5.6
COc1ccc(I)cc1Nc1ccc(OC)c2ccccc12 | > 5
COc1ccc(Nc2ccc(OC)c3ccccc23)cc1C(=O)O | > 80
O=C(O)c1ccccc1Nc1c(O)ccc2ccccc12 | 14.1
COC(=O)c1ccccc1Nc1c(O)ccc2ccccc12 | > 20
COC(=O)c1ccccc1Nc1c(OC)ccc2ccccc12 | > 5
Oc1c(Nc2ccccc2)ccc2ccccc12 | 2.4
O=C(O)c1ccc(Nc2ccc3ccccc3c2O)cc1 | 2.6
COc1c(Nc2ccccc2)ccc2ccccc12 | 33.6
COc1c(Nc2ccc(C(=O)O)cc2)ccc2ccccc12 | > 20
COC(=O)c1ccc(Nc2ccc3ccccc3c2OC)cc1 | > 20
COc1c(Nc2ccc(I)cc2)ccc2ccccc12 | > 5
COc1ccc2ccccc2c1Nc1c(OC)ccc2ccccc12 | 5.7
Oc1ccc(Sc2ccc(O)c3ccccc23)cc1 | 10.9
O=S(=O)(c1ccc(O)cc1)c1ccc(O)c2ccccc12 | > 100
O=C1c2ccccc2C(=O)c2c(O)c(O)cc(Nc3ccc(S(=O)(=O)O)cc3)c21 | 1.1

SMILES | IC50 [µM]
O=C(O)c1ccc(Nc2cccc3ccccc23)cc1 | > 100
COC(=O)c1ccc(Nc2cccc3ccccc23)cc1 | > 20
Fc1ccc(Nc2ccc(F)c3ccccc23)cc1 | > 30
CSc1ccc(Nc2ccc(F)c3ccccc23)cc1 | > 5
COc1ccc(Nc2ccc([N+](=O)[O-])c3ccccc23)cc1 | 2.7
CSc1ccc(Nc2ccc(N(C)C)c3ccccc23)cc1 | 2.2
Oc1ccc(Nc2ccccc2)c2ccccc12 | 5.4
O=C(O)c1ccc(Nc2ccc(O)c3ccccc23)cc1 | 57.4
COC(=O)c1ccc(Nc2ccc(O)c3ccccc23)cc1 | 5.1
Oc1ccc(Nc2ccc(O)c3ccccc23)cc1 | 1
O=C(O)c1cc(Nc2ccc(O)c3ccccc23)ccc1O | 46.1
COc1ccc(Nc2ccc(C(=O)O)cc2)c2ccccc12 | > 60
O=C(O)c1ccccc1Nc1ccc(CCCc2ccc(Cl)c(Cl)c2)cc1 | 1
O=C(O)c1c(Nc2ccc(CCc3ccc(Cl)c(Cl)c3)cc2)cccc1C(F)(F)F | 0.1
O=C(O)c1ccccc1Nc1ccc(CCc2ccc(Cl)c(Cl)c2)cc1 | 2
O=C(O)c1cc2ccccc2c(Cc2c(O)c(C(=O)O)cc3ccccc23)c1O [PAMOIC ACID] | 38.2

Tested on: not listed separately
Test: in vivo
Settings: rat, brain/plasma, po, 16 mg/kg

SMILES | Kp
Cl.Nc1c2c(nc3ccccc13)CCCC2.O | 5
